# In ChEMBL document CHEMBL4038309, “Design and Synthesis of Chlorinated and Fluorinated 7-Azaindenoisoquinolines as Potent Cytotoxic Anticancer Agents That Inhibit Topoisomerase I” (J Med Chem, 2017):
# Active and inactive are the calls of the source. No cut-off for these calls is given here.
# Tests used:
# [1] = test system: HCT-116; experiment: Antiproliferative activity against human HCT116 cells assessed as growth inhibition; type: functional
# How it was run: (§1)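 NCI-60 screen: single-dose pre-screen at 10 μM, then five concentrations from 0.01 to 100 μM. Values beyond the tested range are recorded as 0.01 or 100 μM.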
# [2] = test system: DU-145; experiment: Antiproliferative activity against human DU145 cells assessed as growth inhibition; type: functional; how it was run: as §1
# [3] = test system: MCF7; experiment: Antiproliferative activity against human MCF7 cells assessed as growth inhibition; type: functional; how it was run: as §1
# [4] = test system: OVCAR-3; experiment: Antiproliferative activity against human OVCAR3 cells assessed as growth inhibition; type: functional; how it was run: as §1
# [5] = test system: SF-539; experiment: Antiproliferative activity against human SF539 cells assessed as growth inhibition; type: functional; how it was run: as §1
# [6] = test system: UACC-62; experiment: Antiproliferative activity against human UACC62 cells assessed as growth inhibition; type: functional; how it was run: as §1
# [7] = test system: SN12C; experiment: Antiproliferative activity against human SN12C cells assessed as growth inhibition; type: functional; how it was run: as §1
# [8] = test system: HOP-62; experiment: Antiproliferative activity against human HOP62 cells assessed as growth inhibition; type: functional; how it was run: as §1
# [9] = target: T1, DNA topoisomerase 1 (Homo sapiens) (UniProt P11387); experiment: Inhibition of recombinant Top1 (unknown origin) assessed as Top 1 mediated DNA cleavage using 3'-[32P]-labeled 117 bp DNA as substrate at 0.1 to 100 uM after 20 mins by PAGE analysis
# T1 sequence (whole entry): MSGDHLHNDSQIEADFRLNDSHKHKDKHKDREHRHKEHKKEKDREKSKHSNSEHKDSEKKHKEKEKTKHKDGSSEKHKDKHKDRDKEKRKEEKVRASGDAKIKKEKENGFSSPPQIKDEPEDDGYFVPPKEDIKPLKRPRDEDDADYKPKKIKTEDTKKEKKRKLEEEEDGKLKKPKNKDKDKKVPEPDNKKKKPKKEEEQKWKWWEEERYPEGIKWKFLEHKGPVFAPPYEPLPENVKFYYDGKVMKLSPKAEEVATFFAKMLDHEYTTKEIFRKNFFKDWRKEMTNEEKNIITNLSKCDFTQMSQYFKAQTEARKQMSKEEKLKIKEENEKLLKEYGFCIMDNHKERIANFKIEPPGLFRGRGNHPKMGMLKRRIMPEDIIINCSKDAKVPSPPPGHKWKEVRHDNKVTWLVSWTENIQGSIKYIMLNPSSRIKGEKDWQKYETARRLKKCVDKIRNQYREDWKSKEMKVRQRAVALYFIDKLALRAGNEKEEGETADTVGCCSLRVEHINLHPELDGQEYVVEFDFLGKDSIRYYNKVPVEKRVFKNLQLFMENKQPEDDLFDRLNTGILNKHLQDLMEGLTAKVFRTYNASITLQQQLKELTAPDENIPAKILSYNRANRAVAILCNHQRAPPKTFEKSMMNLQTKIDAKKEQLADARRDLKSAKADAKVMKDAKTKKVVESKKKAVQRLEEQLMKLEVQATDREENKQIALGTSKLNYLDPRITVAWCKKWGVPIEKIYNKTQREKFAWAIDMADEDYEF
# How it was run: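 About 2 nM 3'-[32P]-labeled DNA with recombinant Top1 in 10 mM Tris-HCl pH 7.5, 50 mM KCl, 5 mM MgCl2, 0.1 mM EDTA, 15 μg/mL BSA, 25 °C, 20 min. Compound at 0.1, 1, 10 and 100 μM. Stopped with 0.5% SDS and formamide dye, then run on 20% denaturing PAGE with phosphorimaging.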
Compound,GI50 [1],GI50 [2],GI50 [3],GI50 [4],GI50 [5],GI50 [6],GI50 [7],GI50 [8],Top1-mediated DNA cleavage activity (active/not active) [9]
COc1cnc2c(c1)C(=O)c1c-2n(CCCN2CCC(O)CC2)c(=O)c2cc(F)ccc12,89 nM,174 nM,31 nM,254 nM,295 nM,240 nM,189 nM,142 nM,inactive
COc1cnc2c(c1)C(=O)c1c-2n(CCCNC2=NCCS2)c(=O)c2cc(F)ccc12,82 nM,144 nM,33 nM,567 nM,305 nM,344 nM,238 nM,59 nM,Active
COc1cnc2c(c1)C(=O)c1c-2n(CCCN2CCCC2)c(=O)c2cc(Cl)ccc12,–,–,–,–,–,–,–,–,Active
COc1cnc2c(c1)C(=O)c1c-2n(CCCNC(C)C)c(=O)c2cc(F)ccc12,93 nM,210 nM,31 nM,190 nM,248 nM,271 nM,164 nM,107 nM,Active
COc1cnc2c(c1)C(=O)c1c-2n(CCCN2CCNCC2)c(=O)c2cc(F)ccc12,91 nM,62 nM,34 nM,335 nM,532 nM,1260 nM,80 nM,66 nM,inactive
COc1cnc2c(c1)C(=O)c1c-2n(CCCN2CCOCC2)c(=O)c2cc([N+](=O)[O-])ccc12,–,–,–,–,–,–,–,–,Active
COc1cnc2c(c1)C(=O)c1c-2n(CCCN2CCNCC2)c(=O)c2cc(Cl)ccc12,298 nM,242 nM,89 nM,1430 nM,1330 nM,1430 nM,489 nM,200 nM,inactive
CNCCCn1c2c(c3ccc(Cl)cc3c1=O)C(=O)c1cc(OC)cnc1-2,550 nM,331 nM,46 nM,1410 nM,730 nM,574 nM,1180 nM,220 nM,Active
COc1cnc2c(c1)C(=O)c1c-2n(CCCN2CCCC2)c(=O)c2cc(F)ccc12,153 nM,211 nM,48 nM,307 nM,360 nM,471 nM,241 nM,212 nM,Active
